Data on 2 compounds can be found in PMC4654616 (ACS chemical biology, 2015).

Read-outs that look alike come from different tables or passages of the source. Some results are limits rather than exact numbers.

Series [1] deals with T1, uPAR (Homo sapiens, UniProt Q03405). The series can be described thus: Fluorescence polarization, displacement of AE147-FAM peptide from uPAR. The format is binding. The procedure, abridged:
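Test compound was serially diluted in DMSO, then in PBS with 0.01% Triton X-100 (final 100 µM to 0.046 µM). It was preincubated at least 15 min with uPAR before AE147-FAM peptide was added. Final levels were 320 nM uPAR, 100 nM peptide and 2% DMSO. Polarization was read at ex 485/em 530 nm in duplicate. Peptide-only and uPAR + peptide controls were run in quadruplicate.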
A general note: Polarisation of emitted light reports the rotation of a fluorescent probe.

In series [2] the target is T2, uPAR•uPAATF interaction (Homo sapiens, UniProt Q03405). In words: Microtiter-based ELISA for uPAR•uPAATF. The format is binding. The procedure, abridged: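 Wells were coated with uPA_ATF (2 µg·mL⁻¹ in PBS, 2 h, 4 °C) and blocked 1 h at room temperature. Purified uPAR lacking the GPI anchor (75 nM, PBS with 0.025% Triton X-100) was added with test compound for 30 min. Compound was screened at 50 µM or titrated 100 to 0.4 µM, with 1% DMSO final. After washing, bound uPAR was detected by biotinylated anti-uPAR antibody (1 h), streptavidin-HRP (20 min) and TMB/H₂O₂ with H₂SO₄ stop; n = 2.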
T2 sequence (Q03405 23-305 limits assumed): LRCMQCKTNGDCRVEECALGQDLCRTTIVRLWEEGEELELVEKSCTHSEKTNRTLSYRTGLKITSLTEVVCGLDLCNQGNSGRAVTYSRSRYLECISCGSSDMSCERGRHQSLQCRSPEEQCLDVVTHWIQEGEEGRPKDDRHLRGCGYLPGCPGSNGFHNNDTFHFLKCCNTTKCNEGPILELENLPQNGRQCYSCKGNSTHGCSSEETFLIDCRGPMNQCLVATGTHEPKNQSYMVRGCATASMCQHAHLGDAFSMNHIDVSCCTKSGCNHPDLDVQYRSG
Background: An ELISA detects its analyte on a solid surface through an enzyme-linked reagent.

The next series can be described thus: MTT cell viability assay. The format is cell-based, human. As to conditions: human, MDA-MB-231 cells. Summed up: (§1)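 MDA-MB-231 cells were grown in DMEM with 10% FBS and 1% penicillin/streptomycin at 37 °C, 5% CO₂. Cells (10⁴/well) were plated overnight, then treated 3 days with test compound or DMSO control. MTT (20 µl of 5 mg/ml) was added for 2 h at 37 °C. Viable cells were quantified by absorbance at 570 nm with 630 nm reference.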

For series [3], the system named is MDA-MB-231 cells. The series can be described thus: MTT cell viability assay. As to conditions: MDA-MB-231, 100 µM. The format is cell-based, human. Summed up:
as §1

The target of series [4] is T1, uPAR. In words: Saturation transfer difference. The format is binding. The note with it: 438 µM 7, uPAR 50 fold less.
The target of series [5] is T1, uPAR. In words: Isothermal titration calorimetry of 7 against purified uPAR. The format is binding.
In series [6] the test system is MDA-MB-231 cells. In words: Boyden Matrigel invasion chamber assay. The format is cell-based. As to conditions: Homo sapiens, MDA-MB-231, 16 h, read-out: IC50 for MDA-MB-231 cell invasion. Summed up:
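MDA-MB-231 cells were serum-starved 4 h. Matrigel inserts had fibronectin (30 ng µl⁻¹) coated on the underside overnight at 4 °C and were equilibrated 2 h in serum-free medium. The upper chamber received 5 × 10⁴ cells in 0.1% FBS medium with test compound or 1% DMSO. The lower chamber held 10% FBS medium with the same compound. After 16 h at 37 °C, invaded cells were methanol-fixed, hematoxylin-stained and counted in ten 200× fields; n = 3.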

For series [7], the target named is T2, uPAR•uPAATF interaction. The format is binding.
Series [8] relates to Rac1 activation in MDA-MB-231 cells. In words: Rac1 pull-down assay. The format is cell-based, human.
Series [9] concerns the target VTN•uPAR•uPAATF interaction (Homo sapiens, UniProt Q03405). The series can be described thus: Microtiter-based ELISA for uPAR•VTN. The format is binding. Summed up: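 Full-length VTN (5 µg·mL⁻¹, carbonate buffer pH 9.6) was coated 12 h at 4 °C, then blocked 1 h at room temperature. Wells received 120 nM uPAR•uPA_ATF complex in PBS with 0.01% Triton X-100 plus test compound for 60 min. Compound was screened at 50 µM or titrated 100 to 0.4 µM, with 1% DMSO final. Bound uPAR was detected by biotinylated anti-uPAR antibody (1 h), streptavidin-HRP (20 min) and TMB/H₂O₂ with H₂SO₄ stop; n = 2.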

Series [10] deals with uPAR•uPA binding on HEK-293-uPAR cells (Homo sapiens, UniProt Q03405). In words: FACS analysis of FITC-conjugated uPA binding to HEK-293-uPAR cells. The format is cell-based. As to conditions: read-out: inhibition of uPA-FITC binding to uPAR (FACS). On the technique in general: A flow cytometer gives signals particle by particle.
Sequence of uPAR•uPA binding on HEK-293-uPAR cells (Q03405 23-305 limits assumed): as above
In series [11] the test system is FAK phosphorylation in MDA-MB-231 cells. The series can be described thus: Western blot for phospho-FAK. The format is cell-based, human. The procedure, abridged:
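MDA-MB-231 lysates were made in RIPA buffer with protease and phosphatase inhibitors. Thirty micrograms of protein were resolved on 10% SDS-PAGE and transferred to nitrocellulose. Blots were probed overnight at 4 °C for total FAK, phospho-FAK (Y397) or actin. Dye-conjugated anti-mouse or anti-rabbit secondaries were detected by infrared fluorescence imaging.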

T1 sequence (Q03405 23-305 limits assumed): as above
Sequence of VTN•uPAR•uPAATF interaction (Q03405 23-305 limits assumed): as above

What is called Ki is a dissociation constant, usually derived from enzyme kinetics or from competition with a known ligand. A lower Ki goes with tighter binding. By IC50 is commonly meant the midpoint of a concentration-inhibition curve. For the compound `CCCCCCOc1cccc(N2C(=O)C(O)=C(C(=O)c3ccccc3)C2c2ccc(CC)cc2)c1` (stereo not drawn) [Compound 1, 4-benzoyl-5-(4-ethylphenyl)-1-(3-(hexyloxy)phenyl)-3-hydroxy-1H-pyrrol-2(5H)-one], at uPAR [1], the Ki amounted to 4.2 µM. Besides, on uPAR•uPAATF interaction [2], the IC50 was determined as 58 µM.
The viability is a read-out of living cells in per cent, often relative to untreated cells. A low value points to more harm to the cells. For orientation: Kd means the concentration at which binding is half-saturated. Low readings indicate higher affinity, high ones lower affinity. What is called inhibition is the percentage by which the read-out fell short of the control. Consider `Cc1ccc(N2C(=O)C(O)=C(C(=O)c3ccc(Cl)cc3)C2c2cccc(F)c2)cc1Br` (stereo not drawn) [Compound 7, 1-(3-bromo-4-methylphenyl)-4-(4-chlorobenzoyl)-5-(3-fluorophenyl)-3-hydroxy-1H-pyrrol-2(5H)-one], for which the viability at 3 days, 100 µM in the series “MTT cell viability assay” was > 80%. In addition, the cytotoxicity entry in the series on MDA-MB-231 cells [3] is on record as “not cytotoxic”. Moreover, the “direct binding to uPAR (STD-NMR and ITC)” value on uPAR [4] is listed as “binds directly to uPAR”. Besides, binding on uPAR [5] was characterised by a dissociation constant (Kd) of 17.2 µM. Besides, the “enthalpy (ΔH) (ITC)” value on uPAR [5] (25 °C) is -6.4 kcal/mol. Further, at uPAR [5] (25 °C), the “entropy (ΔS) (ITC)” value is listed as 0.01 kcal/mol. Moreover, the IC50 is 35 µM in the series on MDA-MB-231 cells [6]; 12.9 µM against uPAR•uPAATF interaction [7]; 18 µM at uPAR•uPAATF interaction [2] (IC50 for inhibition of uPAR•uPAATF interaction (ELISA), 75 nM uPAR, immobilized uPAATF); 32.8 µM in [9]. Besides, the Rac1 activation result in [8] is given as “inhibited Rac1 activation in a concentration-dependent manner”. In series [10], the inhibition at 100 µM was ~40%. In addition, in series [11], the “FAK phosphorylation at Y397” value is listed as “significantly inhibited”.
